The text below walks through data of ChEMBL document CHEMBL1641387, “Antiproliferative effects of saponins from the roots of Platycodon grandiflorum on cultured human tumor cells” (J Nat Prod, 2010).

The source made the active and inactive calls. The rule behind the calls is not given here.

Common to all, as to format: functional, cell-based
Assay [1] is described as follows: (§1) Antiproliferative activity against human HCT15/CL02 cells after 48 hrs by sulforhodamine B assay. To be noted: HCT-15, 48 h. A digest of the protocol:
(§2)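 Cells kept in RPMI1640 with 5% FBS at 37 °C, 5% CO2. HCT15/CL02 is a line derived from HCT15 by stepwise doxorubicin exposure. Cells seeded and left 24 h to attach, then exposed continuously for 48 h to serially diluted saponins. Fixed with cold 10% TCA, 1 h at 4 °C, stained with 0.4% SRB, dye solubilized in 10 mM Tris (pH 10.5), absorbance at 520 nm. Each run in triplicate; IC50 by nonlinear regression, mean ± SD of three independent experiments.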
Background: In SRB staining, fixed cells bind dye roughly in proportion to their protein.

Assay [2] relates to HCT-15. Kind of assay: Antiproliferative activity against human HCT15 cells after 48 hrs by sulforhodamine B assay. To be noted: for IC50: HCT-15, 48 h. A digest of the protocol:
as §2

Assay [3] in a line: (§3) Antiproliferative activity against human MESSA cells after 48 hrs by sulforhodamine B assay. The settings on record: MES-SA. In outline:
as §2

A short description of assay [4]: (§4) Antiproliferative activity against human MESSA/DX5 cells after 48 hrs by sulforhodamine B assay. The settings on record: MES-SA/Dx5, 48 h. A digest of the protocol:
as §2

Assay [5] relates to HCT-15. The description is as §1. In outline: as §2
The test system of another assay is MES-SA. The assay is described as §3. In outline:
as §2

The next assay concerns MES-SA/Dx5. The assay is described as §4. In outline: as §2

`CC(=O)O[C@H]1[C@H](O[C@H]2[C@H](OC(=O)[C@]34CCC(C)(C)C[C@H]3C3=CC[C@@H]5[C@@]6(C)C[C@H](O)[C@H](O[C@@H]7O[C@H](CO)[C@@H](O)[C@H](O)[C@H]7O)[C@@](C)(CO)[C@@H]6CC[C@@]5(C)[C@]3(C)C[C@H]4O)OC[C@H](O)[C@@H]2O)O[C@@H](C)[C@H](O[C@@H]2OC[C@@H](O)[C@H](O[C@@H]3OC[C@](O)(CO)[C@H]3O)[C@H]2O)[C@H]1O`: the IC50 in assay [1] is more than 10 µM; in the assay with HCT-15 [2] it was more than 10 µM; in assay [3] it was 6.3 µM; in assay [4] it was 6.2 µM.

Turning to `C[C@@H]1O[C@@H](O[C@H]2[C@H](OC(=O)[C@]34CCC(C)(C)C[C@H]3C3=CC[C@@H]5[C@@]6(C)C[C@H](O)[C@H](O[C@@H]7O[C@H](CO)[C@@H](O)[C@H](O)[C@H]7O)[C@@](C)(CO)[C@@H]6CC[C@@]5(C)[C@]3(C)C[C@H]4O)OC[C@H](O)[C@@H]2O)[C@H](O)[C@H](O)[C@H]1O[C@@H]1OC[C@@H](O)[C@H](O[C@@H]2OC[C@](O)(CO)[C@H]2O)[C@H]1O` [POLYGALACIN D], the IC50 in assay [1] is more than 10 µM; in the assay with HCT-15 [2] it was 8.5 µM; in assay [3] it was 5 µM; in assay [4] it was 7.7 µM.

On to `C[C@@H]1O[C@@H](O[C@H]2[C@H](OC(=O)[C@]34CCC(C)(C)C[C@H]3C3=CC[C@@H]5[C@@]6(C)C[C@H](O)[C@H](O[C@@H]7O[C@H](CO)[C@@H](O)[C@H](O[C@@H]8O[C@H](CO)[C@@H](O)[C@H](O)[C@H]8O)[C@H]7O)C(CO)(CO)[C@@H]6CC[C@@]5(C)[C@]3(C)C[C@H]4O)OC[C@H](O)[C@@H]2O)[C@H](O)[C@H](O)[C@H]1O[C@@H]1OC[C@@H](O)[C@H](O[C@@H]2OC[C@](O)(CO)[C@H]2O)[C@H]1O` [PLATYCODIN D2], for which the IC50 in assay [1] is 5.7 µM; with HCT-15 [2] it was 9.6 µM; in assay [3] it was 3.5 µM; in assay [4] it was 5.2 µM.

On to `CC(=O)O[C@H]1[C@@H](O)[C@H](O[C@H]2[C@H](OC(=O)[C@]34CCC(C)(C)C[C@H]3C3=CC[C@@H]5[C@@]6(C)C[C@H](O)[C@H](O[C@@H]7O[C@H](CO)[C@@H](O)[C@H](O[C@@H]8O[C@H](CO)[C@@H](O)[C@H](O)[C@H]8O)[C@H]7O)[C@@](C)(CO)[C@@H]6CC[C@@]5(C)[C@]3(C)C[C@H]4O)OC[C@H](O)[C@@H]2O)O[C@@H](C)[C@@H]1O[C@@H]1OC[C@@H](O)[C@H](O[C@@H]2OC[C@](O)(CO)[C@H]2O)[C@H]1O` [2'OACETYLPOLYGALACIN D2], for which the IC50 in assay [1] came out at 5.9 µM; in the assay on HCT-15 [2] it was 3.6 µM; in assay [3], 3.4 µM; in assay [4] it was 3.4 µM.

As for `COc1cc([C@@H]2c3cc4c(cc3[C@@H](O[C@@H]3O[C@@H]5CO[C@@H](C)O[C@H]5[C@H](O)[C@H]3O)[C@H]3COC(=O)[C@H]23)OCO4)cc(OC)c1O` [ETOPOSIDE], the IC50 was more than 10 µM in assay [1], 1.6 µM in the assay with HCT-15 [2], 0.3 µM in assay [3] and more than 10 µM in assay [4].

For `CC(=O)O[C@H]1[C@H](O[C@H]2[C@H](OC(=O)[C@]34CCC(C)(C)C[C@H]3C3=CC[C@@H]5[C@@]6(C)C[C@H](O)[C@H](O[C@@H]7O[C@H](CO)[C@@H](O)[C@H](O)[C@H]7O)C(CO)(CO)[C@@H]6CC[C@@]5(C)[C@]3(C)C[C@H]4O)OC[C@H](O)[C@@H]2O)O[C@@H](C)[C@H](O[C@@H]2OC[C@@H](O)[C@H](O[C@@H]3OC[C@](O)(CO)[C@H]3O)[C@H]2O)[C@H]1O` [3'O-ACETYLPLATYCODIN D], the IC50 in assay [1] was 4.1 µM; in the assay with HCT-15 [2], 3.4 µM; in assay [3], 2.3 µM; in assay [4], 2.2 µM.

As for `CC(=O)O[C@H]1[C@@H](O)[C@H](O[C@H]2[C@H](OC(=O)[C@]34CCC(C)(C)C[C@H]3C3=CC[C@@H]5[C@@]6(C)C[C@H](O)[C@H](O[C@@H]7O[C@H](CO)[C@@H](O)[C@H](O)[C@H]7O)[C@@](C)(CO)[C@@H]6CC[C@@]5(C)[C@]3(C)C[C@H]4O)OC[C@H](O)[C@@H]2O)O[C@@H](C)[C@@H]1O[C@@H]1OC[C@@H](O)[C@H](O[C@@H]2OC[C@](O)(CO)[C@H]2O)[C@H]1O`, the IC50 was more than 10 µM in assay [1], 6.7 µM in the assay with HCT-15 [2], 3.6 µM in assay [3] and 4.2 µM in assay [4].

For the molecule `CC(=O)O[C@H]1[C@H](O[C@H]2[C@H](OC(=O)[C@]34CCC(C)(C)C[C@H]3C3=CC[C@@H]5[C@@]6(C)C[C@H](O)[C@H](O[C@@H]7O[C@H](CO)[C@@H](O)[C@H](O[C@@H]8O[C@H](CO)[C@@H](O)[C@H](O)[C@H]8O)[C@H]7O)[C@@](C)(CO)[C@@H]6CC[C@@]5(C)[C@]3(C)C[C@H]4O)OC[C@H](O)[C@@H]2O)O[C@@H](C)[C@H](O[C@@H]2OC[C@@H](O)[C@H](O[C@@H]3OC[C@](O)(CO)[C@H]3O)[C@H]2O)[C@H]1O`, the IC50 in assay [1] was 5.8 µM; in the assay on HCT-15 [2] it was 3.6 µM; in assay [3], 3.3 µM; in assay [4], 3.4 µM.

`C[C@@H]1O[C@@H](O[C@H]2[C@H](OC(=O)[C@]34CCC(C)(C)C[C@H]3C3=CC[C@@H]5[C@@]6(C)C[C@H](O)[C@H](O[C@@H]7O[C@H](CO)[C@@H](O)[C@H](O[C@@H]8O[C@H](CO)[C@@H](O)[C@H](O)[C@H]8O)[C@H]7O)[C@@](C)(CO)[C@@H]6CC[C@@]5(C)[C@]3(C)C[C@H]4O)OC[C@H](O)[C@@H]2O)[C@H](O)[C@H](O)[C@H]1O[C@@H]1OC[C@@H](O)[C@H](O[C@@H]2OC[C@](O)(CO)[C@H]2O)[C@H]1O` [POLYGALACIN D2]: the IC50 in assay [1] turned out to be 5.8 µM; in the assay on HCT-15 [2], 3.8 µM; in assay [3] it was 2.6 µM; in assay [4], 3.4 µM.

On to `C[C@@H]1O[C@@H](O[C@H]2[C@H](OC(=O)[C@]34CCC(C)(C)C[C@H]3C3=CC[C@@H]5[C@@]6(C)C[C@H](O)[C@H](O[C@@H]7O[C@H](CO)[C@@H](O)[C@H](O)[C@H]7O)C(CO)(CO)[C@@H]6CC[C@@]5(C)[C@]3(C)C[C@H]4O)OC[C@H](O)[C@@H]2O)[C@H](O)[C@H](O)[C@H]1O[C@@H]1OC[C@@H](O)[C@H](O[C@@H]2OC[C@](O)(CO)[C@H]2O)[C@H]1O` [PLATYCODIN D], for which the concentration for half-maximal inhibition (IC50) in assay [1] is 7.9 µM; with HCT-15 [2], 5.7 µM; in assay [3], 3.9 µM; in assay [4], more than 10 µM.

Regarding `CC(=O)O[C@H]1[C@@H](O)[C@H](O[C@H]2[C@H](OC(=O)[C@]34CCC(C)(C)C[C@H]3C3=CC[C@@H]5[C@@]6(C)C[C@H](O)[C@H](O[C@@H]7O[C@H](CO)[C@@H](O)[C@H](O)[C@H]7O)C(CO)(CO)[C@@H]6CC[C@@]5(C)[C@]3(C)C[C@H]4O)OC[C@H](O)[C@@H]2O)O[C@@H](C)[C@@H]1O[C@@H]1OC[C@@H](O)[C@H](O[C@@H]2OC[C@](O)(CO)[C@H]2O)[C@H]1O`, the IC50 in assay [1] is 4.2 µM; with HCT-15 [2], 3.4 µM; in assay [3] it was 2.3 µM; in assay [4] it was 2.2 µM.

Turning to `C[C@@H]1O[C@@H](O[C@H]2[C@H](OC(=O)[C@]34CCC(C)(C)C[C@H]3C3=CC[C@@H]5[C@@]6(C)C[C@H](O)[C@H](O[C@@H]7O[C@H](CO)[C@@H](O)[C@H](O[C@@H]8O[C@H](CO)[C@@H](O)[C@H](O)[C@H]8O)[C@H]7O)C(CO)(CO)[C@@H]6CC[C@@]5(C)[C@]3(C)C[C@H]4O)OC[C@H](O)[C@@H]2O)[C@H](O)[C@H](O)[C@H]1O[C@@H]1OC[C@@H](O)[C@H](O)[C@H]1O`, the outcome in the assay on HCT-15 [5], in the assay on HCT-15 [2], with MES-SA and in the assay with MES-SA/Dx5 was Active.

As a reminder, the IC50 is the concentration needed to halve the response being measured. A low value points to greater potency in that assay.
